Measurements from article PMC9674229 (Proceedings of the National Academy of Sciences of the …, 2022).

Experiments:
[1] = system: SNI mice (mechanical allodynia); experiment: mechanical withdrawal threshold; format: in vivo, mouse; details: intrathecal coadministration of BIBO 3304 10.0 µg with [Leu^31, Pro^34]-NPY 10.0 µg; n = 4 to 11 mice/group
[2] = system: light touch-evoked pERK in ipsilateral dorsal horn neurons; experiment: light touch-evoked pERK immunoreactivity in dorsal horn, SNI, intrathecal agents; format: in vivo, mouse; details: intrathecal coadministration of BIBO 3304 10.0 µg with [Leu^31, Pro^34]-NPY 10.0 µg; n = 4 to 6 mice/group
[3] = system: SNI mice (cold allodynia); experiment: cold withdrawal duration; format: in vivo, mouse; details: intrathecal coadministration of BIBO 3304 10.0 µg with [Leu^31, Pro^34]-NPY 10.0 µg; n = 4 to 11 mice/group
DREADD = details: CNO 3 mg/kg; cited from earlier work
[4] = system: inhibitory DREADD hM4DGi in spinal Y1-INs; experiment: chemogenetic inhibition of Y1-INs: light touch-evoked pERK; format: in vivo, mouse; details: CNO 3 mg/kg i.p., SNI mice, n = 7 mice/group
In short: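 Y1-INs in Npy1rCre mice were targeted by left lumbar (L3–L4) DH injection of AAV8-hSyn-DIO-hM4DGi. In SNI mice, CNO (3 mg/kg i.p.) was followed by light brushing of the lateral hindpaw. Ipsilateral lumbar DH sections were then immunostained for pERK and quantified in the superficial laminae. Groups were compared by unpaired two-tailed Student's t test; data are means ± SEM.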

[5] = system: excitatory DREADD hM3DGq in spinal Y1-INs; experiment: chemogenetic activation of Y1-INs: mechanical; format: in vivo, mouse; details: CNO 3 mg/kg, uninjured mice, n = 8 mice/group
In short: (§1)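 Npy1rCre mice were given an intraspinal injection of Cre-dependent AAV8-hSyn-DIO-hM3DGq-mCitrine into the left lumbar dorsal horn; controls received mCherry virus. Mice were uninjured. CNO 3 mg/kg was given i.p. before testing. Assays: von Frey filaments to the lateral hindpaw (mechanical); a 10 μL acetone droplet to the lateral hindpaw, scoring withdrawal (cold); 52.5 C hotplate (heat). Holm-Sidak post hoc tests.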

[6] = system: inhibitory DREADD hM4DGi in spinal Y1-INs; experiment: chemogenetic inhibition of Y1-INs: mechanical withdrawal threshold; format: in vivo, mouse; details: CNO 3 mg/kg i.p., n = 7 mice/group
In short: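 Adult Npy1rCre mice received intraspinal Cre-dependent AAV8-hSyn-DIO-hM4DGi (mCherry-tagged) into the left lumbar DH at L3–L4. CNO (3 mg/kg, i.p.) was given either before or after SNI. Calibrated von Frey filaments were applied to the lateral hindpaw to measure withdrawal thresholds. Statistics used two-way ANOVA with Holm-Sidak post hoc tests, and data are shown as means ± SEM.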

[7] = system: inhibitory DREADD hM4DGi in spinal Y1-INs; experiment: chemogenetic inhibition of Y1-INs: conditioned place preference; format: in vivo, mouse; details: CNO 3 mg/kg i.p., SNI mice, n = 10 to 11 mice/group
In short: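 SNI Npy1rCre mice carried either intraspinal (left lumbar DH) Cre-dependent hM4DGi or control mCherry virus. After conditioning with CNO (3 mg/kg i.p.) paired to one chamber, time spent in the CNO-paired chamber was recorded. Groups were compared with an unpaired two-tailed Student's t test; data are means ± SEM.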

[8] = system: excitatory DREADD hM3DGq in spinal Y1-INs; experiment: chemogenetic activation of Y1-INs: conditioned place aversion; format: in vivo, mouse; details: CNO 3 mg/kg i.p., uninjured mice, n = 10 to 11 mice/group
[9] = system: excitatory DREADD hM3DGq in spinal Y1-INs; experiment: chemogenetic activation of Y1-INs: heat; format: in vivo, mouse; details: CNO 3 mg/kg, uninjured mice, n = 8 mice/group
In short: as §1

[10] = system: excitatory DREADD hM3DGq in spinal Y1-INs; experiment: chemogenetic activation of Y1-INs: open field testing; format: in vivo, mouse; details: CNO 3 mg/kg, 60 min, n = 6 mice/group
In short: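 Uninjured Npy1rCre mice carried left lumbar dorsal-horn Cre-dependent hM3DGq or mCherry virus. Immediately after CNO (3 mg/kg, i.p.), mice were placed in a novel open field for 60 min. […] Averaged activity shown as heat maps. Student's unpaired two-tailed t test.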

[11] = system: excitatory DREADD hM3DGq in spinal Y1-INs; experiment: chemogenetic activation of Y1-INs: spontaneous nocifensive behavior; format: in vivo, mouse; details: CNO 3 mg/kg i.p., n = 3 to 5 mice/group
In short: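 Cre-dependent AAV8-hSyn-DIO-hM3DGq-mCitrine or mCherry control virus was injected into the left lumbar dorsal horn of uninjured Npy1rCre mice. CNO (3 mg/kg, i.p.) or saline was given, then behaviour was videotaped. Scored: nocifensive acts (lifting, flapping, shaking, licking, guarding) and itch-like acts (biting, scratching), each directed to the ipsilateral or contralateral hind limb. Three-way RM ANOVA, Holm-Sidak post hoc.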

[12] = system: excitatory DREADD hM3DGq in spinal Y1-INs; experiment: chemogenetic activation of Y1-INs: cold; format: in vivo, mouse; details: CNO 3 mg/kg, uninjured mice, n = 8 mice/group
In short: as §1

[13] = system: inhibitory DREADD hM4DGi in spinal Y1-INs; experiment: chemogenetic inhibition of Y1-INs: cold; format: in vivo, mouse; details: CNO 3 mg/kg i.p., n = 7 mice/group
In short: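 Npy1rCre mice were given intraspinal AAV8-hSyn-DIO-hM4DGi into the left lumbar (L3–L4) DH, which expresses Gi-DREADD in Y1-INs. CNO 3 mg/kg i.p. was dosed pre- or post-SNI. Cold sensitivity was scored as the withdrawal response to a 10 μL acetone droplet on the lateral hindpaw. Analysis used two-way ANOVA and Holm-Sidak post hoc tests; data are means ± SEM.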

[14] = system: spinal cord transient firing neurons; details: cited from earlier work
Y1 receptors = details: intrathecal; rodent models of chronic pain; cited from earlier work

NC(=O)NCc1ccc(CNC(=O)[C@@H](CCCN=C(N)N)NC(=O)C(c2ccccc2)c2ccccc2)cc1 [BIBO 3304]
effect on Y1 agonist-induced mechanical anti-allodynia [1]: abolishes
effect on Y1 agonist-induced reduction of light touch-evoked pERK [2]: this effect is abolished with coadministration of the Y1 antagonist
effect on Y1 agonist-induced cold anti-allodynia [3]: abolishes

C[N+]1([O-])CCN(C2=Nc3cc(Cl)ccc3Nc3ccccc32)CC1 [CNO, clozapine N-oxide]
time to alter DREADD-dependent neuronal activity (DREADD): ≤ 15 min
light touch-evoked pERK in the superficial DH [4]: reduced light-touch evoked pERK in the superficial DH
mechanical (vF) hypersensitivity [5]: hypersensitivity
SNI-induced mechanical hypersensitivity ([6]; post-SNI): abolished both mechanical and cold hypersensitivity
mechanical withdrawal thresholds before SNI ([6]; pre-SNI): does not alter mechanical or cold withdrawal thresholds before SNI
conditioned place preference (time in CNO-paired chamber) ([7]; control virus (mCherry)): but not control virus (mCherry) spent more time in the CNO-paired chamber
conditioned place preference (time in CNO-paired chamber) ([7]; hM4DGi): spent more time in the CNO-paired chamber
conditioned place aversion [8]: produced a robust CPA
heat (52.5 C hotplate) hypersensitivity [9]: hypersensitivity
grooming-like behaviors (stereotypic episode activity count) [10]: increased grooming-like (stereotypic episode activity count) behaviors
movement in open field [10]: continuous movement
rest in open field [10]: lack of rest
spontaneous nocifensive behaviors ([11]; control (mCherry) virus): but not control (mCherry) virus
itch-like (biting or scratching) behaviors ([11]; hM3DGq, uninjured mice): but not itch-like (biting or scratching) behaviors
spontaneous nocifensive behaviors, contralateral hind limb ([11]; hM3DGq, uninjured mice): but not contralateral, hind limb
cold (acetone droplet withdrawal) hypersensitivity [12]: hypersensitivity
SNI-induced cold hypersensitivity ([13]; post-SNI): abolished both mechanical and cold hypersensitivity
cold withdrawal thresholds before SNI ([13]; pre-SNI): does not alter mechanical or cold withdrawal thresholds before SNI

NCC1(CC(=O)O)CCCCC1 [gabapentin]
frequency and amplitude of sEPSCs [14]: reducing both the frequency and amplitude of sEPSCs

neuropeptide Y [NPY]
behavioral and spinal molecular signs of hyperalgesia (Y1 receptors): reduces the behavioral and spinal molecular signs of hyperalgesia
